Laboratory results from ChEMBL document CHEMBL1157543, “Synthesis and biological evaluation of polysulfated oligosaccharide glycosides as inhibitors of angiogenesis and tumor growth” (J Med Chem, 2010).

Key:
[1] = tested on: Plasma; assay: Anticoagulant activity in human plasma assessed as activated partial thromboplastin time; format: functional
Procedure, shortened: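 Pooled normal human plasma spiked with compound in PBS at 0.1 mg/mL (methods give a 0–100 μg/mL range); APTT elevation measured. Normal range 26–36 s. Values are means of two determinations.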

[2] = molecular target: T1, Heparanase (Homo sapiens, UniProt Q9Y251); assay: Inhibition of human recombinant heparanase
T1 sequence (Q9Y251 whole entry): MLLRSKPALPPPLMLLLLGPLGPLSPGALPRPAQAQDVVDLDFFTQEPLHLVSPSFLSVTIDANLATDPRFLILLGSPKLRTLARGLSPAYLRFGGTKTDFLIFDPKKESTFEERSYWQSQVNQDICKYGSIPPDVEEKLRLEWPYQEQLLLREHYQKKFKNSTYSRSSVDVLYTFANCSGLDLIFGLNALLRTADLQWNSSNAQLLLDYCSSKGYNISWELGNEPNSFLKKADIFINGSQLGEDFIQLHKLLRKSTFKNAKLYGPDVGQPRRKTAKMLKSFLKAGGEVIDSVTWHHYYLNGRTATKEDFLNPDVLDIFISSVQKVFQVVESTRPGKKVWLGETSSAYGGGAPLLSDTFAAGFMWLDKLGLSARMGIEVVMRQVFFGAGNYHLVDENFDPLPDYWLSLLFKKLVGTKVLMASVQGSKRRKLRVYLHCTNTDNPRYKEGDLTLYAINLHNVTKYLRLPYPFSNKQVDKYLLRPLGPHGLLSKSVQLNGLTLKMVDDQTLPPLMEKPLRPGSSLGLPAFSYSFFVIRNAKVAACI
Procedure, shortened: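 Recombinant human heparanase assayed by ultrafiltration with 3H-labelled heparan sulfate as substrate (Km = 1.64 μM). Ki values with standard error were derived from inhibition response curves.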

[3] = molecular target: T2, Vascular endothelial growth factor A, long form (Homo sapiens, UniProt P15692); assay: Binding affinity to VEGF by surface plasmon-based solution affinity assay
T2 sequence (P15692 whole entry): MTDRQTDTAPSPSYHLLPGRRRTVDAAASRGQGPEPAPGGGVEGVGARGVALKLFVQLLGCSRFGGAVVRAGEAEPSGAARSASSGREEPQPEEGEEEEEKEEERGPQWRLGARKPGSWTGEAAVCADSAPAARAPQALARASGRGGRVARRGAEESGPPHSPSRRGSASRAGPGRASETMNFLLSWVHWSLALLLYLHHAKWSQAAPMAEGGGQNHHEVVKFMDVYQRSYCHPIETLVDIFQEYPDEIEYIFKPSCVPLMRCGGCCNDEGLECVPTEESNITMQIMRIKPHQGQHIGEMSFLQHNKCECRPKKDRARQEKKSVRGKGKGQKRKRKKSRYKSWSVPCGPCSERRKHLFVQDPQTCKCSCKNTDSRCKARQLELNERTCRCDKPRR
Procedure, shortened: (§1)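 Surface plasmon resonance solution affinity assay on heparin-coated CM4 chips. Buffer: HBS-EP (10 mM HEPES pH 7.4, 150 mM NaCl, 3.0 mM EDTA, 0.005% polysorbate 20). Kd is the mean of at least duplicate measurements ± SD.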

[4] = molecular target: Fibroblast growth factor 1 (Homo sapiens, UniProt P05230); assay: Binding affinity to FGF1 by surface plasmon-based solution affinity assay; procedure, shortened: as §1
Fibroblast growth factor 1, sequence (P05230 whole entry): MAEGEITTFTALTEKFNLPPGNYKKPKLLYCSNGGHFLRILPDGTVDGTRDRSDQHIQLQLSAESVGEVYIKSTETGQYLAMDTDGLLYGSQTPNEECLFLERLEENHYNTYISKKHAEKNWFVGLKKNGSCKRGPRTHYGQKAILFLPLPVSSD

[5] = molecular target: Fibroblast growth factor 2 (Homo sapiens, UniProt P09038); assay: Binding affinity to FGF2 by surface plasmon-based solution affinity assay
Fibroblast growth factor 2, sequence (P09038 143-288 limits assumed): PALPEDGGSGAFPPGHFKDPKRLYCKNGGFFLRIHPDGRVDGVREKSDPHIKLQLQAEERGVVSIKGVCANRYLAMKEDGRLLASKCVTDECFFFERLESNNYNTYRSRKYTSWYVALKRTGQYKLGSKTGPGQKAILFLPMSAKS
Procedure, shortened: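 Surface plasmon resonance solution affinity assay on heparin-coated CM4 chips. FGF-2 binding run in HBS-EP containing 300 mM NaCl. Kd is the mean of at least duplicate measurements ± SD.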

[6] = tested on: Plasma; assay: Anticoagulant activity in human plasma by heptest; format: functional
Procedure, shortened: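 Heptest clot assay. Plasma (centrifuged 1800g, 10 min, used within 30 min) incubated with compound 2 min at 37 °C. Factor Xa added, 2 min at 37 °C, then clotting started with Recalmix; read on a ball coagulometer. Normal range 13–20 s; means of two determinations.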

[7] = tested on: HUVEC; assay: Cytotoxicity against HUVEC; format: cell-based; settings: human

CCCCCCCCCCCCO[C@H]1O[C@H](COS(=O)(=O)[O-])[C@@H](OS(=O)(=O)[O-])[C@H](OS(=O)(=O)[O-])[C@@H]1O[C@H]1O[C@H](COS(=O)(=O)[O-])[C@@H](OS(=O)(=O)[O-])[C@H](O[C@H]2O[C@H](COS(=O)(=O)[O-])[C@@H](OS(=O)(=O)[O-])[C@H](O[C@H]3O[C@H](COS(=O)(=O)[O-])[C@@H](OS(=O)(=O)[O-])[C@H](O[C@H]4O[C@H](COS(=O)(=O)[O-])[C@@H](OS(=O)(=O)[O-])[C@H](OS(=O)(=O)[O-])[C@@H]4OS(=O)(=O)[O-])[C@@H]3OS(=O)(=O)[O-])[C@@H]2OS(=O)(=O)[O-])[C@@H]1OS(=O)(=O)[O-].[Na+].[Na+].[Na+].[Na+].[Na+].[Na+].[Na+].[Na+].[Na+].[Na+].[Na+].[Na+].[Na+].[Na+].[Na+].[Na+]
Time [1]: 125.9 s | Ki [2]: 280 nM | Kd [3]: 12 nM | Kd [4]: 6 nM | Kd [5]: 480 nM | Activity [6]: 64.2 s | LC50 [7]: > 100000 nM

CCCCc1ccc(CO[C@H]2O[C@H](COS(=O)(=O)[O-])[C@@H](OS(=O)(=O)[O-])[C@H](OS(=O)(=O)[O-])[C@@H]2O[C@H]2O[C@H](COS(=O)(=O)[O-])[C@@H](OS(=O)(=O)[O-])[C@H](O[C@H]3O[C@H](COS(=O)(=O)[O-])[C@@H](OS(=O)(=O)[O-])[C@H](O[C@H]4O[C@H](COS(=O)(=O)[O-])[C@@H](OS(=O)(=O)[O-])[C@H](OS(=O)(=O)[O-])[C@@H]4OS(=O)(=O)[O-])[C@@H]3OS(=O)(=O)[O-])[C@@H]2OS(=O)(=O)[O-])cc1.[Na+].[Na+].[Na+].[Na+].[Na+].[Na+].[Na+].[Na+].[Na+].[Na+].[Na+].[Na+].[Na+]
Time [1]: 73.1 s | Ki [2]: 310 nM | Kd [3]: 12 nM | Kd [4]: 0.21 nM | Kd [5]: 160 nM | Activity [6]: 49.8 s | LC50 [7]: > 100000 nM

O=S(=O)([O-])OC[C@H]1O[C@H](OCCCn2cc(-c3ccccc3)nn2)[C@@H](O[C@H]2O[C@H](COS(=O)(=O)[O-])[C@@H](OS(=O)(=O)[O-])[C@H](O[C@H]3O[C@H](COS(=O)(=O)[O-])[C@@H](OS(=O)(=O)[O-])[C@H](O[C@H]4O[C@H](COS(=O)(=O)[O-])[C@@H](OS(=O)(=O)[O-])[C@H](O[C@H]5O[C@H](COS(=O)(=O)[O-])[C@@H](OS(=O)(=O)[O-])[C@H](OS(=O)(=O)[O-])[C@@H]5OS(=O)(=O)[O-])[C@@H]4OS(=O)(=O)[O-])[C@@H]3OS(=O)(=O)[O-])[C@@H]2OS(=O)(=O)[O-])[C@@H](OS(=O)(=O)[O-])[C@@H]1OS(=O)(=O)[O-].[Na+].[Na+].[Na+].[Na+].[Na+].[Na+].[Na+].[Na+].[Na+].[Na+].[Na+].[Na+].[Na+].[Na+].[Na+].[Na+]
Ki [2]: 350 nM | Kd [3]: 1.4 nM | Kd [4]: 0.1 nM | Kd [5]: 83 nM | LC50 [7]: > 100000 nM

CN(C)c1cccc2c(S(=O)(=O)NCCCCCCCCO[C@H]3O[C@H](COS(=O)(=O)[O-])[C@@H](OS(=O)(=O)[O-])[C@H](OS(=O)(=O)[O-])[C@@H]3O[C@H]3O[C@H](COS(=O)(=O)[O-])[C@@H](OS(=O)(=O)[O-])[C@H](O[C@H]4O[C@H](COS(=O)(=O)[O-])[C@@H](OS(=O)(=O)[O-])[C@H](O[C@H]5O[C@H](COS(=O)(=O)[O-])[C@@H](OS(=O)(=O)[O-])[C@H](OS(=O)(=O)[O-])[C@@H]5OS(=O)(=O)[O-])[C@@H]4OS(=O)(=O)[O-])[C@@H]3OS(=O)(=O)[O-])cccc12.[Na+].[Na+].[Na+].[Na+].[Na+].[Na+].[Na+].[Na+].[Na+].[Na+].[Na+].[Na+].[Na+]
Ki [2]: 330 nM | Kd [3]: 8.9 nM | Kd [4]: 0.2 nM | Kd [5]: 130 nM | LC50 [7]: > 100000 nM

O=S(=O)([O-])OC[C@H]1O[C@H](OCCCCCCCCCCCCn2cc(-c3cccc4ccccc34)nn2)[C@@H](O[C@H]2O[C@H](COS(=O)(=O)[O-])[C@@H](OS(=O)(=O)[O-])[C@H](O[C@H]3O[C@H](COS(=O)(=O)[O-])[C@@H](OS(=O)(=O)[O-])[C@H](O[C@H]4O[C@H](COS(=O)(=O)[O-])[C@@H](OS(=O)(=O)[O-])[C@H](O[C@H]5O[C@H](COS(=O)(=O)[O-])[C@@H](OS(=O)(=O)[O-])[C@H](OS(=O)(=O)[O-])[C@@H]5OS(=O)(=O)[O-])[C@@H]4OS(=O)(=O)[O-])[C@@H]3OS(=O)(=O)[O-])[C@@H]2OS(=O)(=O)[O-])[C@@H](OS(=O)(=O)[O-])[C@@H]1OS(=O)(=O)[O-].[Na+].[Na+].[Na+].[Na+].[Na+].[Na+].[Na+].[Na+].[Na+].[Na+].[Na+].[Na+].[Na+].[Na+].[Na+].[Na+]
Ki [2]: 270 nM | Kd [3]: 0.79 nM | Kd [4]: 0.19 nM | Kd [5]: 73 nM | LC50 [7]: > 100000 nM

O=S(=O)([O-])OC[C@H]1O[C@H](OCCCCCCCCCCCCn2cc(-c3ccccc3)nn2)[C@@H](O[C@H]2O[C@H](COS(=O)(=O)[O-])[C@@H](OS(=O)(=O)[O-])[C@H](O[C@H]3O[C@H](COS(=O)(=O)[O-])[C@@H](OS(=O)(=O)[O-])[C@H](O[C@H]4O[C@H](COS(=O)(=O)[O-])[C@@H](OS(=O)(=O)[O-])[C@H](O[C@H]5O[C@H](COS(=O)(=O)[O-])[C@@H](OS(=O)(=O)[O-])[C@H](OS(=O)(=O)[O-])[C@@H]5OS(=O)(=O)[O-])[C@@H]4OS(=O)(=O)[O-])[C@@H]3OS(=O)(=O)[O-])[C@@H]2OS(=O)(=O)[O-])[C@@H](OS(=O)(=O)[O-])[C@@H]1OS(=O)(=O)[O-].[Na+].[Na+].[Na+].[Na+].[Na+].[Na+].[Na+].[Na+].[Na+].[Na+].[Na+].[Na+].[Na+].[Na+].[Na+].[Na+]
Ki [2]: 270 nM | Kd [3]: 5.1 nM | Kd [4]: 2.3 nM | Kd [5]: 253 nM | LC50 [7]: > 100000 nM

O=S(=O)([O-])OC[C@H]1O[C@H](OCCCn2cc(-c3ccccc3)nn2)[C@@H](O[C@H]2O[C@H](COS(=O)(=O)[O-])[C@@H](OS(=O)(=O)[O-])[C@H](O[C@H]3O[C@H](COS(=O)(=O)[O-])[C@@H](OS(=O)(=O)[O-])[C@H](O[C@H]4O[C@H](COS(=O)(=O)[O-])[C@@H](OS(=O)(=O)[O-])[C@H](OS(=O)(=O)[O-])[C@@H]4OS(=O)(=O)[O-])[C@@H]3OS(=O)(=O)[O-])[C@@H]2OS(=O)(=O)[O-])[C@@H](OS(=O)(=O)[O-])[C@@H]1OS(=O)(=O)[O-].[Na+].[Na+].[Na+].[Na+].[Na+].[Na+].[Na+].[Na+].[Na+].[Na+].[Na+].[Na+].[Na+]
Ki [2]: 610 nM | Kd [3]: 25 nM | Kd [4]: 0.36 nM | Kd [5]: 550 nM | LC50 [7]: > 100000 nM

CN(C)c1cccc2c(S(=O)(=O)NCCCO[C@H]3O[C@H](COS(=O)(=O)[O-])[C@@H](OS(=O)(=O)[O-])[C@H](OS(=O)(=O)[O-])[C@@H]3O[C@H]3O[C@H](COS(=O)(=O)[O-])[C@@H](OS(=O)(=O)[O-])[C@H](O[C@H]4O[C@H](COS(=O)(=O)[O-])[C@@H](OS(=O)(=O)[O-])[C@H](O[C@H]5O[C@H](COS(=O)(=O)[O-])[C@@H](OS(=O)(=O)[O-])[C@H](O[C@H]6O[C@H](COS(=O)(=O)[O-])[C@@H](OS(=O)(=O)[O-])[C@H](OS(=O)(=O)[O-])[C@@H]6OS(=O)(=O)[O-])[C@@H]5OS(=O)(=O)[O-])[C@@H]4OS(=O)(=O)[O-])[C@@H]3OS(=O)(=O)[O-])cccc12.[Na+].[Na+].[Na+].[Na+].[Na+].[Na+].[Na+].[Na+].[Na+].[Na+].[Na+].[Na+].[Na+].[Na+].[Na+].[Na+]
Ki [2]: 570 nM | Kd [3]: 12.2 nM | Kd [4]: 0.79 nM | Kd [5]: 86 nM | LC50 [7]: > 100000 nM
